One assay in a line: Competitive reversible inhibition of rabbit liver guanase assessed as inhibition of guanine hydrolysis by Lineweaver-Burk plot method. On the set-up: species or system Oryctolagus cuniculus. Put shortly: (§1)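 Rabbit liver guanase (ammonium sulfate suspension, diluted to 0.1278 U/mL; 0.0077 units per assay) in 0.05 M Tris-HCl pH 7.4, 25°C, 1.0 mL final volume. Guanine 5–40 µM (5–6 levels) at fixed inhibitor 10, 20 or 30 µM (DMSO or methanol stocks). Initial rate from absorbance decrease at 245 nm, mean of two data sets; Ki from Lineweaver-Burk plots.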
What is called Ki is a measure of affinity in units of concentration, obtained from inhibition or displacement. Regarding `CCCCOC1CNC(=O)c2ncn(Cc3ccccc3)c2N1` (stereo unspecified), the inhibitory constant (Ki) was 54 µM. Still for that read-out and setting: the figure for `COC1CNC(=O)c2ncn(Cc3ccccc3)c2N1` (stereo unspecified) is 40 µM; for `CCOC1CNC(=O)c2ncn(Cc3ccccc3)c2N1` (stereo unspecified) it is 47 µM.

The next assay can be described thus: Inhibition of rabbit liver guanase assessed as inhibition of guanine hydrolysis by Lineweaver-Burk plot method. On the set-up: species or system Oryctolagus cuniculus. Put shortly: as §1
For the compound `COc1ccc(Cn2cnc3c2NC(OC)CNC3=O)cc1` (stereo unspecified), the inhibition constant (Ki) was found to be 21 µM.

On to `CCOC1CNC(=O)c2ncn(Cc3ccc(OC)cc3)c2N1` (stereo unspecified), for which the inhibitory constant (Ki) is 33.4 µM.

Regarding `COC1CNC(=O)c2ncn(Cc3ccc(F)cc3)c2N1` (stereo unspecified), the Ki came to 39.7 µM. Consider `COc1ccc(Cn2cnc3c2C(=O)NCC(OC)N3)cc1` (stereo unspecified), for which the Ki turned out to be 47.5 µM. On the same count and under the same terms, the figure for `COC1CNC(=O)c2nc[nH]c2N1Cc1ccccc1` (stereo unspecified) is 8.8 µM. Still for that read-out and setting: the figure for `COc1ccc(Cn2cnc3c2C(=O)NCC(OC)N3Cc2ccccc2)cc1` (stereo unspecified) is 26.5 µM. For the compound `CCOC1CNC(=O)c2c(ncn2Cc2ccc(OC)cc2)N1Cc1ccccc1` (stereo unspecified), the Ki came to 43.8 µM. For `O=C1NC(O)CNc2nc[nH]c21` (stereo unspecified) [AZEPINOMYCIN], the Ki worked out at 2.5 µM.

Values taken from ChEMBL document CHEMBL2413046, “Analogs of iso-azepinomycin as potential transition-state analog inhibitors of guanase: synthesis, biochemical screening, and structure-activity correlations of various selectively substituted imidazo[4,5-e][1,4]diazepines” (Bioorg Med Chem, 2013).
